Results: paper PMC7825275 (Cancer chemotherapy and pharmacology, 2019)

Assays:
[1] = Ultrafilterable carboplatin; assay type: in vivo, human
Procedure, shortened: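 Ultrafilterable platinum was measured by atomic absorption spectrophotometry in patient plasma. […] Plasma was spun at ~1,000 x g for 10 min and stored at −70°C or colder. Parameters were derived non-compartmentally. AUC targeting bias and precision were taken as mean prediction error and root mean squared prediction error. Cycles were compared by 2-sided exact Wilcoxon signed rank.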

[2] = Paclitaxel plasma pharmacokinetics; assay type: in vivo, human; conditions: cycle 1 (veliparib -) vs cycle 2 (veliparib +)
Procedure, shortened: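 Patient plasma from heparinized blood drawn pre-dose and at 0.5–24 h after start of IV paclitaxel infusion, in the chemotherapy-alone lead-in cycle and in the veliparib cycle (day 3). Samples were spun at ~1,000 x g for 10 min and plasma held at −70°C or colder. Quantitation was by LC-MS/MS with [13C6]-paclitaxel internal standard. Parameters were derived non-compartmentally and paired cycles compared by 2-sided exact Wilcoxon signed rank.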

[3] = system: patients with advanced solid tumors; assay type: in vivo, human; conditions: with veliparib 100 mg BID and carboplatin AUC 6
Procedure, shortened: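 Standard 3+3 escalation with modified Fibonacci steps. Oral veliparib was given every 12 h on days 1–7 of 21-day cycles, with IV carboplatin/paclitaxel on day 3. For the first 46 patients, cycle 1 was chemotherapy alone and DLT was scored in cycle 2; afterwards all three agents were given in cycle 1, which was the DLT cycle. Growth factors were barred in cycles 1–2. MTD was the highest dose with ≤1/6 DLTs.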

patients = conditions: days 1-5, with veliparib 10 mg bid; cited from earlier work
[4] = system: patients with advanced solid tumors; assay: Toxicity by grade; assay type: in vivo, human; conditions: initial cycle of carboplatin and paclitaxel without veliparib
Procedure, shortened: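 Adverse events were tabulated descriptively as maximum grade in three groups: the chemotherapy-only lead-in cycle, the first veliparib-containing cycle, and all cycles. CBC and serum chemistry including liver function tests were drawn weekly during cycles 1–2, then at the start of every cycle. Veliparib was oral, twice daily on days 1–7; carboplatin/paclitaxel were IV every 21 days.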

For `N.N.O=C([O-])C1(C(=O)[O-])CCC1.[Pt+2]` [carboplatin], which “Carboplatin exposure, effect of the presence of veliparib or veliparib dose” value ([1]; cycle 1 (veliparib -) vs cycle 2 (veliparib +)) is on record?
The value was “not impacted”.

What about the “ME as % of AUC 6 mg•min/mL” value ([1]; in the absence of veliparib) of the same compound?
Its value is 31%.

What about the “RMSE as % of AUC 6 mg•min/mL” value ([1]; in the absence of veliparib) of the same compound?
Its value is 57%.

And the “ME as % of AUC 6 mg•min/mL” value ([1]; in the presence of veliparib)?
The value was 22%.

What about the “RMSE as % of AUC 6 mg•min/mL” value ([1]; in the presence of veliparib) of the same compound?
The value was 45%.

Which “paclitaxel exposure, effect of the presence of veliparib or veliparib dose” value [2] does the source give for `CC(=O)O[C@H]1C(=O)[C@@]2(C)[C@H]([C@H](OC(=O)c3ccccc3)[C@]3(O)C[C@H](OC(=O)[C@H](O)[C@@H](NC(=O)c4ccccc4)c4ccccc4)C(C)=C1C3(C)C)[C@]1(OC(C)=O)CO[C@@H]1C[C@@H]2O` [paclitaxel] here?
The value was “not impacted”.

And the “MTD and RP2D, paclitaxel dose” value [3]?
The value was 200 mg/m^2.

With `CC[C@@]1(O)C(=O)OCc2c1cc1n(c2=O)Cc2cc3c(CN(C)C)c(O)ccc3nc2-1` [topotecan] as the compound, how does the “MTD, topotecan dose” value (patients) read?
The value was 0.6 mg.

For carboplatin and paclitaxel, which “neutropenia grade 3” value [4] is on record?
Its value is 20%.

And the “neutropenia grade 4” value [4]?
Its value is 24%.

And the “neutropenia, % of patients” value [4]?
The value was 56%.
